Assay results reported in ChEMBL document CHEMBL4665894, “Driving Potency with Rotationally Stable Atropisomers: Discovery of Pyridopyrimidinedione-Carbazole Inhibitors of BTK” (ACS Med Chem Lett, 2020).
Where “and” joins values, the source holds several entries; their conditions need not be identical. Equal entries are not always repeated.

Key:
[1] = Cmax in mouse at 10 mg/kg, PO; type: ADME, organism-based; set-up: route oral, dose 10 mg/kg; settings: in vivo
[2] = biological target: T1, Tyrosine-protein kinase BTK (Homo sapiens, UniProt Q06187); experiment: Inhibition of BTK in human whole blood assessed as reduction in goat anti human IgM/human IL4-stimulated CD69 cell surface expression on peripheral B cells incubated for 18 hrs by FACS analysis; type: tissue-based
T1 sequence (Q06187 whole entry): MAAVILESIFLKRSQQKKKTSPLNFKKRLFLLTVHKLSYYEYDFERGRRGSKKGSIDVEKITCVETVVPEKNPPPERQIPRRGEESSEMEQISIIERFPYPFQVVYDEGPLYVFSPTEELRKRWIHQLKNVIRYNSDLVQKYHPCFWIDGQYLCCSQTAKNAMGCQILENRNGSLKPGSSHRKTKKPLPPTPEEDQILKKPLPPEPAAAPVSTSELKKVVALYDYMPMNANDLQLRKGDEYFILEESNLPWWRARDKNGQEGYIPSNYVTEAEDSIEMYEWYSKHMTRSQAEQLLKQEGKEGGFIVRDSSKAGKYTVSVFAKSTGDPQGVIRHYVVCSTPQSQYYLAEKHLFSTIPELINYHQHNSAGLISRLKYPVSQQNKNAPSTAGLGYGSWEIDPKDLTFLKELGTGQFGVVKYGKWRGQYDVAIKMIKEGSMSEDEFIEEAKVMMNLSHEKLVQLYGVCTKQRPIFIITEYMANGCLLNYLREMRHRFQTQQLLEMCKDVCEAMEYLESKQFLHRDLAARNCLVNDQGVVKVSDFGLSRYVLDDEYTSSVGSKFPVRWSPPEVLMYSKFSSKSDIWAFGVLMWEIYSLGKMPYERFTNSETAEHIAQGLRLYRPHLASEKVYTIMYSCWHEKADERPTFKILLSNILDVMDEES

[3] = biological target: T1, Tyrosine-protein kinase BTK; experiment: Inhibition of BTK in human Ramos B cells assessed as reduction in goat anti human IgM-stimulated calcium flux preincubated for 1 hr followed by goat anti human IgM addition and measured for 180 secs by FLIPR assay; type: cell-based
[4] = biological target: T1, Tyrosine-protein kinase BTK; experiment: Inhibition of recombinant full-length His-tagged human BTK expressed in baculovirus expression system using fluoresceinated peptide as substrate incubated for 60 mins by fluorescence assay
Homo sapiens = species: Homo sapiens; experiment: Selectivity ratio of IC50 for JAK2 (unknown origin) to IC50 for recombinant full-length His-tagged human BTK expressed in baculovirus expression system
[5] = AUC in mouse at 10 mg/kg, PO; type: ADME, organism-based; set-up: dose 10 mg/kg; settings: in vivo
B cell = experiment: Antiproliferative activity against anti-IgM/IgG-induced human peripheral B cells; type: functional, cell-based
In short: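 B cell receptor stimulation of human peripheral B cells with anti-IgM/IgG (proliferation read-out), of human whole blood with anti-IgM (CD69 surface expression), and of mouse whole blood with anti-IgM/IgG (CD69 surface expression). IC50 reported as the mean of at least three determinations; for line 9 a single determination is also reported.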

[6] = Stability of the compound in human whole blood assessed drug degradation at 0.5 uM incubated for 10 mins; type: ADME, tissue-based; settings: read-out: Drug degradation
In short: (§1)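 Test compound spiked into human whole blood at 0.5 µM and incubated; remaining parent tracked over time, with samples at 10 min and at 2 h.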

[7] = Stability of the compound in human whole blood assessed drug degradation at 0.5 uM incubated for 2 hrs; type: ADME, tissue-based; settings: read-out: Drug degradation; in short: as §1
[8] = Glutathione reactivity in human liver microsomes assessed as GSH-adduct formation at 10 uM incubated for 60 mins; type: ADME; settings: 1 h

| Cmax [1] | IC50 [2] | IC50 [3] | IC50 [4] | Ratio IC50 (Homo sapiens) | AUC [5] | metabolised at 10 min, 0.5 µM [6] | metabolised at 2 h, 0.5 µM [7] | Stabilty [8] | Structure (SMILES) | IC50 (B cell) |
| --- | --- | --- | --- | --- | --- | --- | --- | --- | --- | --- |
| 5200 nM | 75 nM and 91 nM and 79 nM | 19 nM and 18 nM and 14 nM | 0.86 nM | 1100 and 500 and 870 | 28 µM·h | – | – | – | Cc1c(-c2ccc(C(N)=O)c3[nH]c4cc(C(C)(C)O)ccc4c23)cccc1-n1c(=O)cc2c(F)cccn2c1=O | – |
| 1300 nM | 140 nM | 19 nM | – | 1600 | 3.9 µM·h | – | – | – | COc1ccn2c(=O)n(-c3cccc(-c4ccc(C(N)=O)c5[nH]c6cc(C(C)(C)O)ccc6c45)c3C)c(=O)cc2c1 | – |
| – | – | – | – | – | 80 µM·h | – | – | – | Cc1c(-c2ccc(C(N)=O)c3[nH]c4cc(C(C)(C)O)ccc4c23)cccc1-n1cnc2ccccc2c1=O | 8 nM |
| 1300 nM | 140 nM | 19 nM | – | 1900 | 4 µM·h | – | – | – | COc1cccn2c(=O)n(-c3cccc(-c4ccc(C(N)=O)c5[nH]c6cc(C(C)(C)O)ccc6c45)c3C)c(=O)cc12 | – |
| – | 3000 nM | 3.1 nM | 0.49 nM | 1500 | – | > 85% | 100% | Unstable | Cc1c(-c2ccc(C(N)=O)c3[nH]c4cc(C(C)(C)O)ccc4c23)cccc1-n1c(=O)cc2cc(Cl)ccn2c1=O | – |
| 3500 nM | 120 nM and 78 nM and 69 nM | 12 nM and 18 nM and 13 nM | – | 1400 and 1100 and 2500 | 23 µM·h | – | – | Stable | Cc1c(-c2ccc(C(N)=O)c3[nH]c4cc(C(C)(C)O)ccc4c23)cccc1-n1c(=O)cc2c(Cl)cccn2c1=O | – |
